≈ marks a conversion by molar mass, not a printed value.
Assays:
Streptococcus agalactiae = test: Antibacterial activity against Streptococcus agalactiae; type: functional
In short: (§1)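 MICs for baseline pathogens isolated from patients with complicated skin and skin-structure infections. Isolates went to a central laboratory for identification and susceptibility testing by CLSI broth dilution in fresh media.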

Streptococcus anginosus = test: Antibacterial activity against Streptococcus anginosus; type: functional; in short: as §1
Serratia marcescens = test: Antibacterial activity against Serratia marcescens; type: functional; in short: as §1
Enterobacter cloacae = test: Antibacterial activity against Enterobacter cloacae; type: functional
In short: (§2)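 Baseline isolates from cSSSI patients in three pooled tigecycline trials (one phase 2, two phase 3) were identified and susceptibility-tested at a central laboratory. MICs were determined by broth dilution in fresh media following Clinical and Laboratory Standards Institute guidelines.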

[1] = system: Acinetobacter haemolyticus; test: Antibacterial activity against Acinetobacter haemolyticus; type: functional; in short: as §1
Enterococcus faecium = test: Antibacterial activity against Enterococcus faecium; type: functional; in short: as §1
Acinetobacter baumannii = test: Antibacterial activity against Acinetobacter baumannii; type: functional; in short: as §2
Staphylococcus aureus = test: Antibacterial activity against Staphylococcus aureus; type: functional; in short: as §2
Citrobacter koseri = test: Antibacterial activity against Citrobacter koseri; type: functional; in short: as §1
Citrobacter freundii = test: Antibacterial activity against Citrobacter freundii; type: functional; in short: as §1
[2] = system: Streptococcus dysgalactiae; test: Antibacterial activity against Streptococcus dysgalactiae; type: functional; in short: as §1
Proteus mirabilis = test: Antibacterial activity against Proteus mirabilis; type: functional; in short: as §1
[3] = system: Streptococcus intermedius; test: Antibacterial activity against Streptococcus intermedius; type: functional; in short: as §1
Streptococcus pyogenes = test: Antibacterial activity against Streptococcus pyogenes; type: functional; in short: as §1
Klebsiella oxytoca = test: Antibacterial activity against Klebsiella oxytoca; type: functional; in short: as §1
[4] = system: Streptococcus constellatus; test: Antibacterial activity against Streptococcus constellatus; type: functional; in short: as §1
[5] = AUC (24 hrs)/MIC in patient with baseline skin pathogens at 50 mg loading dose followed by 25 mg every 12 hrs; type: ADME, cell-free; conditions: human, plasma
In short: (§3)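 Per-patient ratio of model-derived steady-state AUC24 to the MIC of the baseline pathogen. The AUC24 came from population PK analysis of serum LC-MS/MS levels sampled predose and at 1, 3 and 6 h. MICs were set centrally by CLSI broth dilution in fresh media on isolates taken at baseline, with i.v. dosing over 7 to 14 days.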

Klebsiella pneumoniae = test: Antibacterial activity against Klebsiella pneumoniae; type: functional; in short: as §2
[6] = system: Streptococcus dysgalactiae subsp. equisimilis; test: Antibacterial activity against Streptococcus equisimilis; type: functional; in short: as §1
[7] = AUC at 24 hrs steady state in patient with complicated skin and skin structure infection at 100 mg loading dose followed by 50 mg every 12 hrs; type: ADME, organism-based; design: dose 100 mg, time < 24 hr; conditions: human, plasma
In short: (§4)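 Tigecycline given i.v. for 7 to 14 days. Levels were measured by validated LC-MS/MS (LLOQ 10 ng/ml). Steady-state AUC24 was derived from a population PK model in evaluable patients pooled from three trials.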

Pseudomonas aeruginosa = test: Antibacterial activity against Pseudomonas aeruginosa; type: functional; in short: as §2
[8] = system: Acinetobacter calcoaceticus; test: Antibacterial activity against Acinetobacter calcoaceticus; type: functional; in short: as §1
Escherichia coli = test: Antibacterial activity against Escherichia coli; type: functional; in short: as §2
[9] = AUC (24 hrs)/MIC in patient with baseline skin pathogens at 100 mg loading dose followed by 50 mg every 12 hrs; type: ADME, cell-free; conditions: human, plasma; in short: as §3
[10] = AUC at 24 hrs steady state in patient with complicated skin and skin structure infection at 50 mg loading dose followed by 25 mg every 12 hrs; type: ADME, organism-based; design: time < 24 hr, dose 50 mg; conditions: human, plasma; in short: as §4
Enterococcus faecalis = test: Antibacterial activity against Enterococcus faecalis; type: functional; in short: as §1

**Q.** Which MIC (Streptococcus agalactiae) does the source give for `CN(C)c1cc(NC(=O)CNC(C)(C)C)c(O)c2c1C[C@H]1C[C@H]3[C@H](N(C)C)C(O)=C(C(N)=O)C(=O)[C@@]3(O)C(O)=C1C2=O` [TIGECYCLINE] here?
**A.** Its MIC is 0.06 µg/mL (≈ 0.102 µM).

**Q.** And the MIC (Streptococcus anginosus)?
**A.** Its MIC is 0.06 µg/mL (≈ 0.102 µM).

**Q.** And the MIC (Serratia marcescens)?
**A.** The MIC was 1 µg/mL (≈ 1.71 µM).

**Q.** What about the MIC (Enterobacter cloacae) of the same compound?
**A.** Its MIC is 1 µg/mL (≈ 1.71 µM).

**Q.** What about the MIC [1] of the same compound?
**A.** The MIC was 0.5 µg/mL (≈ 0.854 µM).

**Q.** What about the MIC (Enterococcus faecium) of the same compound?
**A.** The MIC was 0.06 µg/mL (≈ 0.102 µM).

**Q.** What about the MIC (Acinetobacter baumannii) of the same compound?
**A.** Its MIC is 0.25 µg/mL (≈ 0.427 µM).

**Q.** And the MIC (Staphylococcus aureus)?
**A.** The MIC was 0.06 µg/mL (≈ 0.102 µM).

**Q.** What about the MIC (Citrobacter koseri) of the same compound?
**A.** The MIC was 0.5 µg/mL (≈ 0.854 µM).

**Q.** And the MIC (Citrobacter freundii)?
**A.** Its MIC is 0.5 µg/mL (≈ 0.854 µM).

**Q.** And the MIC [2]?
**A.** Its MIC is 0.12 µg/mL (≈ 0.205 µM).

**Q.** And the MIC (Proteus mirabilis)?
**A.** Its MIC is 2 µg/mL (≈ 3.41 µM).

**Q.** What about the MIC [3] of the same compound?
**A.** Its MIC is 0.06 µg/mL (≈ 0.102 µM).

**Q.** What about the MIC (Streptococcus pyogenes) of the same compound?
**A.** Its MIC is 0.06 µg/mL (≈ 0.102 µM).

**Q.** What about the MIC (Klebsiella oxytoca) of the same compound?
**A.** The MIC was 0.5 µg/mL (≈ 0.854 µM).

**Q.** And the MIC [4]?
**A.** Its MIC is 0.12 µg/mL (≈ 0.205 µM).

**Q.** What about the RatioAUC/MIC [5] of the same compound?
**A.** The RatioAUC/MIC was 13.3.

**Q.** What about the MIC (Klebsiella pneumoniae) of the same compound?
**A.** The MIC was 0.5 µg/mL (≈ 0.854 µM).

**Q.** And the MIC [6]?
**A.** Its MIC is 0.06 µg/mL (≈ 0.102 µM).

**Q.** What about the AUC at 24 h [7] of the same compound?
**A.** The AUC at 24 h was 5390 ng·h/mL.

**Q.** And the MIC (Pseudomonas aeruginosa)?
**A.** Its MIC is 8 µg/mL (≈ 13.7 µM).

**Q.** What about the MIC [8] of the same compound?
**A.** Its MIC is 0.25 µg/mL (≈ 0.427 µM).

**Q.** And the MIC (Escherichia coli)?
**A.** Its MIC is 0.25 µg/mL (≈ 0.427 µM).

**Q.** What about the RatioAUC/MIC [9] of the same compound?
**A.** Its RatioAUC/MIC is 32.5.

**Q.** What about the AUC at 24 h [10] of the same compound?
**A.** The AUC at 24 h was 2660 ng·h/mL.

**Q.** What about the MIC (Enterococcus faecalis) of the same compound?
**A.** Its MIC is 0.12 µg/mL (≈ 0.205 µM).

Source: ChEMBL document CHEMBL1145493, “Exposure-response analyses of tigecycline efficacy in patients with complicated skin and skin-structure infections” (Antimicrob Agents Chemother, 2007)
